Data: ChEMBL document CHEMBL3627597, “Synthesis of Fluorine-Containing Phosphodiesterase 10A (PDE10A) Inhibitors and the In Vivo Evaluation of F-18 Labeled PDE10A PET Tracers in Rodent and Nonhuman Primate” (J Med Chem, 2015)

How the values were obtained:
Homo sapiens [1] = species: Homo sapiens; test: Selectivity ratio of IC50 for recombinant human PDE4A to IC50 for recombinant human PDE10A
[2] = target: cGMP-inhibited 3',5'-cyclic phosphodiesterase 3B (Homo sapiens, UniProt Q13370); test: Inhibition of recombinant human PDE3B assessed as reduction of [3H]-cAMP hydrolysis preincubated for 5 mins followed by [3H]-cAMP addition measured after 20 mins by scintillation proximity assay
Sequence of cGMP-inhibited 3',5'-cyclic phosphodiesterase 3B (Q13370 whole entry): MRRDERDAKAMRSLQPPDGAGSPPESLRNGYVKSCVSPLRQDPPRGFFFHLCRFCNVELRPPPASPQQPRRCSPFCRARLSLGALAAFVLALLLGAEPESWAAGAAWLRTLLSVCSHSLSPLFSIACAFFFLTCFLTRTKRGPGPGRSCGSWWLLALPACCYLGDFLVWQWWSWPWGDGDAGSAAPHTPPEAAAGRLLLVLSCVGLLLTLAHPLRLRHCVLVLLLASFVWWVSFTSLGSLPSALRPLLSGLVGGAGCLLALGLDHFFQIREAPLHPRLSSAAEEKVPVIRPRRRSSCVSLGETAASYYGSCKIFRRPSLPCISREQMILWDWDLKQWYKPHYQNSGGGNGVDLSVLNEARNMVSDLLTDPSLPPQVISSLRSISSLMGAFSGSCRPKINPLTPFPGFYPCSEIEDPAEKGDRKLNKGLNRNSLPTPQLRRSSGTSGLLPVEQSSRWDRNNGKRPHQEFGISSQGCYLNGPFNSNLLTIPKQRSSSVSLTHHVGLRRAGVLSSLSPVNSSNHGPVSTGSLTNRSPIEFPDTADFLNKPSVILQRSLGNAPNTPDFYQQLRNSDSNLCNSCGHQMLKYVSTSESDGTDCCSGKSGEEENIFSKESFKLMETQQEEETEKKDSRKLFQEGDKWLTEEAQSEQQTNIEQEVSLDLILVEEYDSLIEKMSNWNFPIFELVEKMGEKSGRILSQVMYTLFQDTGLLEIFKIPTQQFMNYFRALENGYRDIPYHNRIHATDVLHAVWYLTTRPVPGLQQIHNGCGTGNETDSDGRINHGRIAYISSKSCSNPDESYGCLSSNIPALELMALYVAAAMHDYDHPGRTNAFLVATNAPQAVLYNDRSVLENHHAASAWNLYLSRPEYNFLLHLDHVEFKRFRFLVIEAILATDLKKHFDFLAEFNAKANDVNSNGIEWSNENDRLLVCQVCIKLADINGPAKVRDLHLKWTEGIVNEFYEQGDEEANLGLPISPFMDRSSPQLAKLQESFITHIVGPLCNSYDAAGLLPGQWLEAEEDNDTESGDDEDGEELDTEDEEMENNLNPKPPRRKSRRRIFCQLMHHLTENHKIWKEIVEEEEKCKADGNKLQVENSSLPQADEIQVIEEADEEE
How it was run: (§1)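 Recombinant human PDE with [3H]cAMP scintillation proximity assay. Enzyme used at a level within the linear range. Inhibitor (DMSO serial dilutions) plus enzyme held 5 min on ice, then [3H]cAMP added at 1/3 Km (1.48 kBq/mL), 20 min on ice (~30% turnover). Stopped with yttrium silicate SPA beads; settled 1.5 h at rt and counted. IC50 from one-site nonlinear fit, at least two independent runs, ± SD.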

Homo sapiens [3] = species: Homo sapiens; test: Selectivity ratio of IC50 for recombinant human PDE4B to IC50 for recombinant human PDE10A
[4] = target: 3',5'-cyclic-AMP phosphodiesterase 4A (Homo sapiens, UniProt P27815); test: Inhibition of recombinant human PDE4A assessed as reduction of [3H]-cAMP hydrolysis preincubated for 5 mins followed by [3H]-cAMP addition measured after 20 mins by scintillation proximity assay; how it was run: as §1
Sequence of 3',5'-cyclic-AMP phosphodiesterase 4A (P27815 whole entry): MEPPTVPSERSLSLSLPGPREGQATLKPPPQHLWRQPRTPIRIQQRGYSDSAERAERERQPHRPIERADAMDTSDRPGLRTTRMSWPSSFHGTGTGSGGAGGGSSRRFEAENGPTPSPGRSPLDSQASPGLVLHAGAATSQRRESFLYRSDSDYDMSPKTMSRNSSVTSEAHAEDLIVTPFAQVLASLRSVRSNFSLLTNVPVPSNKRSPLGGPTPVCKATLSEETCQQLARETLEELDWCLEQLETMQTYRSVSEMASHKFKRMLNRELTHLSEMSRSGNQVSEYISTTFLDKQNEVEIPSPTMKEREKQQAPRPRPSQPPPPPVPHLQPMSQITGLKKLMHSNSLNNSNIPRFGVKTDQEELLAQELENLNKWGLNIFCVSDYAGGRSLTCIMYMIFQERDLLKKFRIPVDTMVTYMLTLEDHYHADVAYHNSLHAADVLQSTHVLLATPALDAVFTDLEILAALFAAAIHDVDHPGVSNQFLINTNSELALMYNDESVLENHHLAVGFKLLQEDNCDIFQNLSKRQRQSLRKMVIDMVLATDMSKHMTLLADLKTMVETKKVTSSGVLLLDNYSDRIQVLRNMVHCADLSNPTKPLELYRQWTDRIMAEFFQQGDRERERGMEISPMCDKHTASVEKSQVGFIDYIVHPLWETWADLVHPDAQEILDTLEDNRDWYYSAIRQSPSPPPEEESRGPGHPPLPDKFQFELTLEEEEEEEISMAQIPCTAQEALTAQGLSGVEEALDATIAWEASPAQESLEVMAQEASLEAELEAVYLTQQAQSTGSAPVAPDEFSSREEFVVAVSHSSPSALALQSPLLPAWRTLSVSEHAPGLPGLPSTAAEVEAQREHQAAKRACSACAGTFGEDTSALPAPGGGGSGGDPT

Homo sapiens [5] = species: Homo sapiens; test: Selectivity ratio of IC50 for recombinant human PDE3A to IC50 for recombinant human PDE10A
Homo sapiens [6] = species: Homo sapiens; test: Selectivity ratio of IC50 for recombinant human PDE3B to IC50 for recombinant human PDE10A
[7] = target: 3',5'-cyclic-AMP phosphodiesterase 4B (Homo sapiens, UniProt Q07343); test: Inhibition of recombinant human PDE4B assessed as reduction of [3H]-cAMP hydrolysis preincubated for 5 mins followed by [3H]-cAMP addition measured after 20 mins by scintillation proximity assay; how it was run: as §1
Sequence of 3',5'-cyclic-AMP phosphodiesterase 4B (Q07343 whole entry): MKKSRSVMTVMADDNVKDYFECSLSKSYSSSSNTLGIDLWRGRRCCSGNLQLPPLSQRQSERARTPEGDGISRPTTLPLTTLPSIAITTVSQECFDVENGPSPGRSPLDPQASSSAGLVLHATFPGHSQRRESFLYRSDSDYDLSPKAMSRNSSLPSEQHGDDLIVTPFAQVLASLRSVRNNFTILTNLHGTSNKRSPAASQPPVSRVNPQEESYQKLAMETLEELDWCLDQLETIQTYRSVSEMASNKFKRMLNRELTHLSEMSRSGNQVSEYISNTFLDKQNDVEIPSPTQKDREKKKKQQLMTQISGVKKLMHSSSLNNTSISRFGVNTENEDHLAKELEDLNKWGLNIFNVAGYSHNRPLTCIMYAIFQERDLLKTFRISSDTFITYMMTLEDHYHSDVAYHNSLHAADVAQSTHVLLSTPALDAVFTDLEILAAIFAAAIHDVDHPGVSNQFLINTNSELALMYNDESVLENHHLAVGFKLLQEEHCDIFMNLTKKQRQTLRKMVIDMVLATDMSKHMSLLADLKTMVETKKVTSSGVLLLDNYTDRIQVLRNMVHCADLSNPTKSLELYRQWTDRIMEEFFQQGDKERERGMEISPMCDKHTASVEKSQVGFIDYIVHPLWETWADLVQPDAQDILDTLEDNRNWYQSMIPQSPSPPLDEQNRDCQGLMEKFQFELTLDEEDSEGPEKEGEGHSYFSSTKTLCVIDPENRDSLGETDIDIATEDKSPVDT

[8] = target: cGMP-inhibited 3',5'-cyclic phosphodiesterase 3A (Homo sapiens, UniProt Q14432); test: Inhibition of recombinant human PDE3A assessed as reduction of [3H]-cAMP hydrolysis preincubated for 5 mins followed by [3H]-cAMP addition measured after 20 mins by scintillation proximity assay; how it was run: as §1
Sequence of cGMP-inhibited 3',5'-cyclic phosphodiesterase 3A (Q14432 whole entry): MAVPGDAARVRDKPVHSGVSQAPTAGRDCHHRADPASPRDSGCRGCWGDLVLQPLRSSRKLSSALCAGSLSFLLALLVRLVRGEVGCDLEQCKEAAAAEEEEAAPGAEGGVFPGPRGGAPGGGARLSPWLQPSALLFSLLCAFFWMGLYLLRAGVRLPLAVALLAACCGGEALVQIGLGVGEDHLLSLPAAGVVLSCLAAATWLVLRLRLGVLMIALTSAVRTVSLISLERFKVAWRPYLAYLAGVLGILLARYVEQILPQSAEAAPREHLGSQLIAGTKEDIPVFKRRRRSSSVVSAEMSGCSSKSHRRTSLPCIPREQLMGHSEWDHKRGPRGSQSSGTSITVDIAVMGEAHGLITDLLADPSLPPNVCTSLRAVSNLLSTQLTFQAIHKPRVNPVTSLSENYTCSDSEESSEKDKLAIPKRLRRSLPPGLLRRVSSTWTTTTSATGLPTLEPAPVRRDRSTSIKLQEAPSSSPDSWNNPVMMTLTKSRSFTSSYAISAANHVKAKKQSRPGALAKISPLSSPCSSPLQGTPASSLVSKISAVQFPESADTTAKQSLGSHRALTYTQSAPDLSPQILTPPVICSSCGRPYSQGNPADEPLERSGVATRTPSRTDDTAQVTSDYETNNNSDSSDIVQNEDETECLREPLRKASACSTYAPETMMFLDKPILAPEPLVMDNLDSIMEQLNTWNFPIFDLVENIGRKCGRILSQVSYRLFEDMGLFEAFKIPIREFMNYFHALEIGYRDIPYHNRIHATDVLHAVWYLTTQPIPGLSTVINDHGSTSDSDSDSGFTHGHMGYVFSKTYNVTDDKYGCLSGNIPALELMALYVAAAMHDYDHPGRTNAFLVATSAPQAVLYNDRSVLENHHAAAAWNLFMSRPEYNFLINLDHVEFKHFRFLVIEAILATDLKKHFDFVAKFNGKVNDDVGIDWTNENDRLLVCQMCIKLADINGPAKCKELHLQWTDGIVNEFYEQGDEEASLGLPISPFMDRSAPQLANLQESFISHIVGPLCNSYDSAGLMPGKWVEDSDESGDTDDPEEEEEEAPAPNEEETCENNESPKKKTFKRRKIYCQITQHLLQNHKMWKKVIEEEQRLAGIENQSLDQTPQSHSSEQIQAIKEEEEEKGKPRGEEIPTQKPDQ

[9] = target: cAMP and cAMP-inhibited cGMP 3',5'-cyclic phosphodiesterase 10A (Homo sapiens, UniProt Q9Y233); test: Inhibition of recombinant human PDE10A assessed as reduction of [3H]-cAMP hydrolysis preincubated for 5 mins followed by [3H]-cAMP addition measured after 20 mins by scintillation proximity assay; how it was run: as §1
Sequence of cAMP and cAMP-inhibited cGMP 3',5'-cyclic phosphodiesterase 10A (Q9Y233 whole entry): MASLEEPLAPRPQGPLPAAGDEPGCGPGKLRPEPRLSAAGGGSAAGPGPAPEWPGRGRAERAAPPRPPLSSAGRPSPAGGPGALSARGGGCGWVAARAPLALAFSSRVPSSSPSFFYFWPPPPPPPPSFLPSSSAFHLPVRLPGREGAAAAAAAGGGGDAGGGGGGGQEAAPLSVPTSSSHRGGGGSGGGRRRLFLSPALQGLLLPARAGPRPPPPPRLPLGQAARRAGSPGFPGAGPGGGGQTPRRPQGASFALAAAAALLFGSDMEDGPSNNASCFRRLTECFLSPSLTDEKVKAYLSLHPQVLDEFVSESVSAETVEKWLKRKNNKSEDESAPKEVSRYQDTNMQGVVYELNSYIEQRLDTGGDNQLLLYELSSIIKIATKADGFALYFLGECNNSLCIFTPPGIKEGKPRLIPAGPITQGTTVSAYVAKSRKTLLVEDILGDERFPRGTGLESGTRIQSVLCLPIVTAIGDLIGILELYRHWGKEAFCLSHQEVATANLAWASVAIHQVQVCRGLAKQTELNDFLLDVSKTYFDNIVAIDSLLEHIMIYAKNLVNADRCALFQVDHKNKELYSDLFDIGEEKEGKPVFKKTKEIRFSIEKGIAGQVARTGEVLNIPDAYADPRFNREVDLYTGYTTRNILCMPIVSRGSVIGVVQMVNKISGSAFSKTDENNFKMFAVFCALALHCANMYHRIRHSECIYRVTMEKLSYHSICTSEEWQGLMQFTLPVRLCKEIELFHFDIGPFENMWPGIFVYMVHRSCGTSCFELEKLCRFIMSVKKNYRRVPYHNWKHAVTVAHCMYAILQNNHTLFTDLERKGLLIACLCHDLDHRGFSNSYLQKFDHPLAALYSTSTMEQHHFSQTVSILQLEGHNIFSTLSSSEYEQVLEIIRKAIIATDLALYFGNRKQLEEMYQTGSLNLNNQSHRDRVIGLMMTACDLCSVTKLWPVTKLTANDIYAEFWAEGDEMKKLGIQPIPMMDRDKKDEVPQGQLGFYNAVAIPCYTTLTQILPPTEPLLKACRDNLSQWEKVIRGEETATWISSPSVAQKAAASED

| SMILES | Ratio IC50 (Homo sapiens [1]) | IC50 [2] [µM] | Ratio IC50 (Homo sapiens [3]) | IC50 [4] [µM] | Ratio IC50 (Homo sapiens [5]) | Ratio IC50 (Homo sapiens [6]) | IC50 [7] [µM] | IC50 [8] [µM] | IC50 [9] [µM] |
| --- | --- | --- | --- | --- | --- | --- | --- | --- | --- |
| Cn1cc(-c2ccncc2)c(-c2ccc(OCc3ccc4cc(OCCF)ccc4n3)cc2)n1 | > 210 | – | > 210 | – | > 210 | > 210 | – | – | 0.0335 |
| Cn1cc(-c2ccncc2)c(-c2ccc(OCc3cc(OCCOCCOCCF)c4ccccc4n3)cc2)n1 | > 210 | 61.9 | > 210 | 1.57 | > 210 | > 210 | 1.58 | 116 | 0.00024 |
| Cn1cc(-c2ccncc2)c(-c2ccc(OCc3cc(-n4cc(CCF)nn4)c4ccccc4n3)cc2)n1 | > 210 | 3.56 | > 210 | 1.57 | > 210 | > 210 | 18.3 | 4.51 | 0.00307 |
| Cn1cc(-c2ccncc2)c(-c2ccc(OCc3ccc4cc(CF)ccc4n3)cc2)n1 | > 210 | – | > 210 | – | > 210 | > 210 | – | – | > 0.076 |
| Cn1ncc(-c2ccncc2)c1-c1ccc(OCc2cc(OCCOCCOCCOCCF)c3ccccc3n2)cc1 | > 210 | 28.1 | > 210 | 15 | > 210 | > 210 | 1.73 | 58.7 | 0.0003 |
| Cn1cc(-c2ccncc2)c(-c2ccc(OCc3nc4ccccc4cc3OCCF)cc2)n1 | > 210 | 19.9 | > 210 | 1.76 | > 210 | > 210 | 1.04 | 25.9 | 0.00026 |
| Cn1cc(-c2ccncc2)c(-c2ccc(OCc3cc(OCCOCCOCCOCCF)c4ccccc4n3)cc2)n1 | > 210 | 29.6 | > 210 | 9.89 | > 210 | > 210 | 10.3 | 144 | 0.00033 |
| Cn1cc(-c2ccncc2)c(-c2ccc(OCc3cc(CCCF)c4ccccc4n3)cc2)n1 | > 210 | 19.1 | > 210 | 0.46 | > 210 | > 210 | 0.38 | 21.9 | 0.0018 |
| Cn1cc(-c2ccncc2)c(-c2ccc(OCc3cc(OCCOCCF)c4ccccc4n3)cc2)n1 | > 210 | 16.2 | > 210 | 1.44 | > 210 | > 210 | 0.9 | 22.9 | 0.00027 |
| Cn1cc(-c2ccncc2)c(-c2ccc(OCc3cc(F)c4ccccc4n3)cc2)n1 | > 210 | 103 | > 210 | 8.35 | > 210 | > 210 | 6.42 | 199 | 0.00071 |
| Cn1cc(-c2ccncc2)c(-c2ccc(OCc3ccc4cc(F)ccc4n3)cc2)n1 | > 210 | 23.9 | > 210 | 2.33 | > 210 | > 210 | 2.55 | 38.5 | 0.00029 |
| Cn1cc(-c2ccncc2)c(-c2ccc(OCc3cc(COCCF)c4ccccc4n3)cc2)n1 | > 210 | 4.55 | > 210 | 2.22 | > 210 | > 210 | 1.77 | 4.07 | 0.00065 |

Further lines, results first:

| Ratio IC50 (Homo sapiens [1]) | IC50 [2] [µM] | Ratio IC50 (Homo sapiens [3]) | IC50 [4] [µM] | Ratio IC50 (Homo sapiens [5]) | Ratio IC50 (Homo sapiens [6]) | IC50 [7] [µM] | IC50 [8] [µM] | IC50 [9] [µM] | SMILES |
| --- | --- | --- | --- | --- | --- | --- | --- | --- | --- |
| > 210 | 38.3 | > 210 | 12.4 | > 210 | > 210 | 1.59 | 78.8 | 0.00037 | Cn1ncc(-c2ccncc2)c1-c1ccc(OCc2cc(NCCF)c3ccccc3n2)cc1 |
| > 210 | 51.8 | > 210 | 8.36 | > 210 | > 210 | 7.31 | 62.2 | 0.00047 | Cn1ncc(-c2ccncc2)c1-c1ccc(OCc2cc(OCCOCCOCCF)c3ccccc3n2)cc1 |
| > 210 | 151 | > 210 | 9.73 | > 210 | > 210 | 0.76 | 111 | 0.00076 | Cn1ncc(-c2ccncc2)c1-c1ccc(OCc2ccc3cc(F)ccc3n2)cc1 |
| > 210 | > 1000 | > 210 | 4.77 | > 210 | > 210 | 4.24 | 306 | 0.00112 | Cn1ncc(-c2ccncc2)c1-c1ccc(OCc2cc(COCCF)c3ccccc3n2)cc1 |
| > 210 | 3.48 | > 210 | 5.97 | > 210 | > 210 | 4.8 | 3.74 | 0.00052 | Cn1cc(-c2ccncc2)c(-c2ccc(OCc3cc(NCCF)c4ccccc4n3)cc2)n1 |
| > 210 | 16.2 | > 210 | 1.86 | > 210 | > 210 | 0.9 | 0.81 | 0.00498 | Cn1ncc(-c2ccncc2)c1-c1ccc(OCc2cc(-n3cc(CCF)nn3)c3ccccc3n2)cc1 |
| > 210 | 50.1 | > 210 | 12.3 | > 210 | > 210 | 11.6 | 66.4 | 0.00036 | Cn1ncc(-c2ccncc2)c1-c1ccc(OCc2cc(OCCOCCF)c3ccccc3n2)cc1 |
| > 210 | 5.61 | > 210 | 3.72 | > 210 | > 210 | 1.02 | 3.77 | 0.00116 | Cn1ncc(-c2ccncc2)c1-c1ccc(OCc2cc(OCCF)c3ccccc3n2)cc1 |
| > 210 | 5.68 | > 210 | 4.09 | > 210 | > 210 | 3.8 | 7.71 | 0.00068 | Cn1cc(-c2ccncc2)c(-c2ccc(OCc3cc(CF)c4ccccc4n3)cc2)n1 |
| > 210 | 7.76 | > 210 | 1.01 | > 210 | > 210 | 1.77 | 29.5 | 0.00032 | Cn1cc(-c2ccncc2)c(-c2ccc(OCc3cc(OCCF)c4ccccc4n3)cc2)n1 |
